This passage reports IC50, inhibition in vivo and Survival results from ChEMBL document CHEMBL1134502, “Aromatic quinolinecarboxamides as selective, orally active antibody production inhibitors for prevention of acute xenograft rejection” (J Med Chem, 2001).

In one assay the test system is Jurkat. Description: In vitro inhibition of Jurkat cell proliferation. It is filed as functional, cell-based. To be noted: Homo sapiens. A digest of the protocol: (§1)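 Murine B-cells stimulated with TNP-LPS (T-cell-independent type 1) were read for antibody production, the mouse MLR for T-cell activity, and Jurkat proliferation for cytotoxicity. Values are IC50 ± SE in µM, the mean of at least four independent determinations.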

Assay [1] concerns Mus musculus. Description: In vivo inhibition of TNP-specific immunoglobulin G production at 10 mg/kg/day oral administration. It is filed as functional. A digest of the protocol:
(§2)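 OF1 mice were immunized iv with TNP-LPS and dosed on day 0 plus the three following days (four doses). The sc vehicle was polyethoxylated castor oil/EtOH; the po vehicle was Labrafil/EtOH/corn oil. Mice were bled on day 6, and serum DNP-specific IgM or IgG was titred by ELISA on DNP-BSA plates at a defined OD405.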

Assay [2] has as its system Mus musculus. Description: In vivo inhibition of TNP-specific immunoglobulin M production at 10 mg/kg/day, po. The format is functional. A digest of the protocol:
as §2

Assay [3] relates to Mus musculus. Description: Survival period of mice in days after xenotransplantation and for a dose of 3 mg/kg (Histology = antibody-mediated rejection). The format is functional.
Assay [4] has as its system Mus musculus. Description: In vivo inhibition of TNP-specific immunoglobulin G production at 3 mg/kg/day subcutaneous administration. It is filed as functional. Conditions: sc. A digest of the protocol: as §2
The species entered for assay [5] is Mus musculus. Description: In vitro T-cell immunosuppressive activity in the mouse mixed lymphocyte reaction (MLR). It is filed as functional. A digest of the protocol:
as §1

Assay [6] can be described thus: In vitro inhibition of Ab formation from trinitrophenyl-lipopolysaccharide (TNP-LPS) B-cells. The format is functional. To be noted: Mus musculus. A digest of the protocol:
as §1

Assay [7] has as its system Mus musculus. Description: Survival period of mice in days after xenotransplantation and for a dose of 30 mg/kg (Histology = antibody-mediated rejection, Chronic rejection). It is filed as functional.
Assay [8] concerns Mus musculus. Description: In vivo inhibition of TNP-specific immunoglobulin G production at 50 mg/kg/day subcutaneous administration. It is filed as functional. Conditions: sc. A digest of the protocol:
as §2

In assay [9] the test system is Mus musculus. Description: In vivo inhibition of TNP-specific immunoglobulin M production at 50 mg/kg/day, sc. The format is functional. Conditions: route subcutaneous. A digest of the protocol:
as §2

The test system of assay [10] is Mus musculus. Description: In vivo inhibition of TNP-specific immunoglobulin M production at 3 mg/kg/day, sc. It is filed as functional. To be noted: route subcutaneous. A digest of the protocol: as §2
For assay [11], the system named is Mus musculus. Description: In vivo inhibition of TNP-specific immunoglobulin G production at 30 mg/kg/day subcutaneous administration. To be noted: sc. It is filed as functional. A digest of the protocol:
as §2

For assay [12], the system named is Mus musculus. Description: Survival period of mice in days after xenotransplantation and for a dose of 50 mg/kg (Histology = no antibody-mediated rejection). It is filed as functional.
For assay [13], the system named is Mus musculus. Description: In vivo inhibition of TNP-specific immunoglobulin M production at 30 mg/kg/day, sc. To be noted: route subcutaneous. It is filed as functional. A digest of the protocol:
as §2

As a reminder, the IC50 is the midpoint of a concentration-inhibition curve. By inhibition in vivo is commonly meant how much of the control response was suppressed. The low end stands for little suppression, the high end for strong suppression.

As for `C/C=C/C[C@@H](C)[C@@H](O)[C@H]1C(=O)N[C@@H](CC)C(=O)N(C)CC(=O)N(C)[C@@H](CC(C)C)C(=O)N[C@@H](C(C)C)C(=O)N(C)[C@@H](CC(C)C)C(=O)N[C@@H](C)C(=O)N[C@H](C)C(=O)N(C)[C@@H](CC(C)C)C(=O)N(C)[C@@H](CC(C)C)C(=O)N(C)[C@@H](C(C)C)C(=O)N1C` [CYCLOSPORINE], the IC50 in the assay on Jurkat was greater than 10 µM.

Regarding `Cc1oncc1C(=O)Nc1ccc(C(F)(F)F)cc1` [LEFLUNOMIDE], the figures for the inhibition in vivo at 10 mg/kg/day in the assay with Mus musculus [1] and in the assay on Mus musculus [2] were less than 0% and 5%, respectively. Moreover, the figures for the Survival in the assay with Mus musculus [3], in the assay with Mus musculus [7] and in the assay with Mus musculus [12] were 7 days, greater than 7 days and greater than 28 days, respectively. For the same compound, the inhibition in vivo at 3 mg/kg/day with Mus musculus [4] and with Mus musculus [10] was less than 0% throughout. Further, the IC50 in the assay filed under Mus musculus [5] came to 11.4 µM; in [6] it was 5.1 µM; with Jurkat, 34.6 µM. Further, the figures for the inhibition in vivo at 50 mg/kg/day with Mus musculus [8] and in the assay with Mus musculus [9] were 85% and 71%, respectively. The inhibition in vivo at 30 mg/kg/day was 39% in the assay on Mus musculus [11] and 37% in the assay on Mus musculus [13].
